# Results taken from BindingDB's records for doi:10.1021/acs.jmedchem.5b01961 (Catabasis Pharmaceuticals, 2016).
# Molecular target: T1, Sterol regulatory element-binding protein 2 (Homo sapiens, UniProt Q12772)
# T1 sequence (Q12772 whole entry): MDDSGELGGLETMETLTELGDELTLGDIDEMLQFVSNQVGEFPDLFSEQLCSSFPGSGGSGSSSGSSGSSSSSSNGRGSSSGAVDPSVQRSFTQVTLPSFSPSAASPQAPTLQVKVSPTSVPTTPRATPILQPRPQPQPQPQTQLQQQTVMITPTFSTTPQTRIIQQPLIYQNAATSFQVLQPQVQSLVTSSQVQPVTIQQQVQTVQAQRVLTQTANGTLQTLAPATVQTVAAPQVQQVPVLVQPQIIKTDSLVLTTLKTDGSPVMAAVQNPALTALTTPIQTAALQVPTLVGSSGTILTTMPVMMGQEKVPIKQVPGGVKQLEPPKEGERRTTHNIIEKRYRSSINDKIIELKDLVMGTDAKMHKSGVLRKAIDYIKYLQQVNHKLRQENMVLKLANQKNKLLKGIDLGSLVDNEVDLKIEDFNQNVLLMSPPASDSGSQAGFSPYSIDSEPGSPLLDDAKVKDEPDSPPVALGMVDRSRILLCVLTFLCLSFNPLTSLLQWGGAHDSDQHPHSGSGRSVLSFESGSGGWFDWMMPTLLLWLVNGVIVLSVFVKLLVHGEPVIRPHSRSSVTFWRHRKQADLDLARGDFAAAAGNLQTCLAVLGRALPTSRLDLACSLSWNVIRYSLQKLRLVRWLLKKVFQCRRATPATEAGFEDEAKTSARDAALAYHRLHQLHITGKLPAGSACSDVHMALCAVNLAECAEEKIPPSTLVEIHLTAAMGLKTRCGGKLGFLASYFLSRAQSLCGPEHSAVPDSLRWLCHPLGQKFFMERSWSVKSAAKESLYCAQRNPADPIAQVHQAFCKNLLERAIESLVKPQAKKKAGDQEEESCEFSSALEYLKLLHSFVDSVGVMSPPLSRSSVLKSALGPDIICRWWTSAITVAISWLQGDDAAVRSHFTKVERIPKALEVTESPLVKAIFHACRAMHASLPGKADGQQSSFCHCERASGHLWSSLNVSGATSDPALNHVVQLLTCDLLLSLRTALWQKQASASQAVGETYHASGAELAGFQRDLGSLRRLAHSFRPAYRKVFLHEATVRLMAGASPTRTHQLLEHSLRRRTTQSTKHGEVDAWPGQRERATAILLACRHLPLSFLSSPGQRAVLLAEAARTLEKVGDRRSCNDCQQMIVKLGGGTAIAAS
# Test: Inhibition of SREBP2 in human HepG2 cells assessed as reduction of PCSK9 secretion after 16 hrs by ELISA
# In short: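 HepG2 cells treated with compound; secreted PCSK9 in culture supernatants measured with a human-specific PCSK9 ELISA.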
compound,measurement,value
CC/C=C\C/C=C\C/C=C\C/C=C\C/C=C\CCCC(=O)NCCNC(=O)c1cccnc1,IC50,17 µM
